Calls of active or inactive are those of the source.
What was measured:
[1] = system: L6; assay: Activation of Akt phosphorylation at Ser473 in rat L6 cells at 10 uM after 1 hr by Western blot analysis; assay type: cell-based
Summary of the method: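 Differentiated L6 myotubes exposed to 10 μM compound for 1 h; IGF-1 6.5 nM for 10 min served as positive control. Lysis in ice-cold RIPA with 10 mM NaF, 2 mM orthovanadate, 1 mM PMSF and protease inhibitors, spun 12,000 g 20 min 4°C. Lysates normalized to 50 μg soluble protein, immunoblotted for phospho-Akt (Ser473); stripped blots reprobed for total Akt as loading control; ECL detection.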

[2] = system: L6; assay: Decrease in protein degradation in rat L6 cells assessed as release of acid-soluble [3H]-phenylalanine into the media normalized by total protein at 10 uM after 4 hrs by scintillation counting relative to control; assay type: functional; set-up: scale not given: the % may be the effect or the level left
Summary of the method: (§1)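 L6 myoblasts differentiated 7–9 d in 2% serum into myotubes. Proteins labelled 16 h with 1.5 μCi/mL [3H]-phenylalanine, then washed. Cells treated 4 h in serum-free medium with vehicle (0.1% ethanol), compound (0.3–30 μM; single-point screen 10 μM), or 10 nM insulin. Medium TCA-precipitated and released [3H]-phenylalanine counted, normalized to mg cell protein (BCA). Triplicate; one-way ANOVA with Dunnett's test.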

[3] = system: L6; assay: Cytotoxicity against rat L6 cells up to 30 uM after 24 hrs by MTT assay; assay type: cell-based; conditions: l6, 24 h
Summary of the method: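 Fully differentiated L6 myotubes (myoblasts fused after 7–9 d in 2% serum) treated with compounds up to 30 μM against 0.1% ethanol vehicle. Viability by MTT assay in triplicate, read at 550 nm, alongside cytological observation.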

[4] = system: L6; assay: Increase in protein synthesis in rat L6 cells assessed as [3H]-phenylalanine incorporation at 10 uM after 4 hrs by scintillation counting relative to control; assay type: functional
Summary of the method: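 L6 myotubes (differentiated in 2% serum) washed with serum-free DMEM. Incubated 4 h with 0.5 μCi/mL [3H]-phenylalanine plus vehicle (0.1% ethanol), compound (0.3–30 μM, or 10 μM), or 6.5 nM IGF-1. Protein precipitated with 5% TCA, dissolved in 0.5 N NaOH, scintillation-counted, normalized to mg protein (BCA). Triplicate; ANOVA/Dunnett.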

[5] = system: L6; assay: Increase in protein synthesis in rat L6 cells assessed as [3H]-phenylalanine incorporation at 0.3 to 30 uM after 4 hrs by scintillation counting relative to control
[6] = system: L6; assay: Decrease in protein degradation in rat L6 cells assessed as release of acid-soluble [3H]-phenylalanine into the media normalized by total protein at 0.3 to 20 uM after 4 hrs by scintillation counting relative to control; assay type: functional, cell-based; summary of the method: as §1
[7] = system: L6; assay: Decrease in protein degradation in rat L6 cells assessed as release of acid-soluble [3H]-phenylalanine into the media normalized by total protein at 1 uM after 4 hrs by scintillation counting relative to control; assay type: functional; set-up: scale not given: the % may be the effect or the level left; summary of the method: as §1
[8] = system: NIH3T3; assay: Cytotoxicity against mouse NIH/3T3 cells at 0.3 to 30 uM after 24 hrs by MTT assay; assay type: cell-based; conditions: nih3t3, 24 h
Summary of the method: (§2)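 NIH-3T3 murine fibroblasts grown in DMEM with 10% FBS at 37°C in 5% CO2. Exposed to 0.3–30 μM for 24 h at 37 °C. MTT read at 550 nm. Absorbance expressed relative to vehicle control cells (taken as 100% proliferation). n=6 from repeated experiments.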

[9] = system: NIH3T3; assay: Cytotoxicity against mouse NIH/3T3 cells after 24 hrs by MTT assay; assay type: cell-based; conditions: NIH3T3, 24 h; summary of the method: as §2
[10] = system: Rattus norvegicus; assay: Upregulation of Fbp2 gene expression in Wistar rat at 60 mg/kg, po qd for 24 days by PCR analysis relative to control; assay type: functional
Summary of the method: (§3)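 Male Wistar rats gavaged daily 24 d with 60 mg/kg or vehicle (5% DMSO in corn oil). RNA from pooled (n=5) frozen gastrocnemius samples run on a rat insulin signaling PCR array (84 genes). Fold change computed as 2^(-ΔCt), with a 4-fold threshold.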

[11] = system: Rattus norvegicus; assay: Anabolic effect in Wistar rat assessed as increase in lean body mass at 60 mg/kg, po qd for 24 days; assay type: functional
[12] = system: Rattus norvegicus; assay: Induction of Myog mRNA expression in Wistar rat at 60 mg/kg, po qd for 24 days by RT-PCR analysis relative to control; assay type: functional
Summary of the method: (§4)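 Gastrocnemius muscle from male Wistar rats dosed orally with 60 mg/kg daily for 24 d, or vehicle. Conventional RT-PCR on individual muscle samples (n=5 per group), duplicate determinations. Compared with control by Student t test.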

[13] = system: Rattus norvegicus; assay: Upregulation of Adar1d gene expression in Wistar rat at 60 mg/kg, po qd for 24 days by PCR analysis relative to control; assay type: functional; summary of the method: as §3
[14] = system: Rattus norvegicus; assay: Upregulation of Igfbp1 gene expression in Wistar rat at 60 mg/kg, po qd for 24 days by PCR analysis relative to control; assay type: functional; summary of the method: as §3
[15] = system: Rattus norvegicus; assay: Effect on Eif2b1 gene expression in Wistar rat at 60 mg/kg, po qd for 24 days by PCR analysis relative to control; assay type: functional, organism-based; set-up: dose 60 mg/kg; summary of the method: as §3
[16] = system: Rattus norvegicus; assay: Induction of Myod1 mRNA expression in Wistar rat at 60 mg/kg, po qd for 24 days by RT-PCR analysis relative to control; assay type: functional; summary of the method: as §4
[17] = system: Rattus norvegicus; assay: Induction of Myf6 mRNA expression in Wistar rat at 60 mg/kg, po qd for 24 days by RT-PCR analysis relative to control; assay type: functional; summary of the method: as §4
[18] = system: Rattus norvegicus; assay: Induction of Myf5 mRNA expression in Wistar rat at 60 mg/kg, po qd for 24 days by RT-PCR analysis relative to control; assay type: functional; summary of the method: as §4
[19] = system: Rattus norvegicus; assay: Upregulation of Srebf1 gene expression in Wistar rat at 60 mg/kg, po qd for 24 days by PCR analysis relative to control; assay type: functional; summary of the method: as §3
[20] = system: Rattus norvegicus; assay: Anabolic effect in Wistar rat assessed as increase in limb grip strength at 60 mg/kg, po qd for 24 days; assay type: functional, organism-based; set-up: dose 60 mg/kg
[21] = system: Rattus norvegicus; assay: Upregulation of Igf2 gene expression in Wistar rat at 60 mg/kg, po qd for 24 days by PCR analysis relative to control; assay type: functional; summary of the method: as §4

In the case of `CC[C@@H](C(C)C)[C@@H](O)[C@H](O)[C@@H](C)[C@H]1CC[C@H]2[C@@H]3COC(=O)[C@H]4C[C@H](O)[C@H](O)C[C@]4(C)[C@H]3CC[C@]12C`, the Activity [1] is reported as “Active”, the Activity [2] is reported as -15% and the Activity [3] is reported as “Non-toxic”. For the same molecule, the Activity [4] was 13%.

In the case of `CC(C)[C@@H](C)[C@H](O)[C@@H](O)[C@@H](C)[C@H]1CC[C@H]2[C@@H]3COC(=O)[C@H]4C[C@H](O)[C@H](O)C[C@]4(C)[C@H]3CC[C@]12C`, the Activity [1] is reported as “Active”, the Activity [2] is reported as -6% and the Activity [3] is reported as “Non-toxic”. It also gave an Activity [4] of 4%.

`CC[C@@H](C(C)C)[C@H](O)[C@@H](O)[C@@H](C)[C@H]1CC[C@H]2[C@@H]3CC(=O)[C@H]4C[C@H](O)[C@H](O)C[C@]4(C)[C@H]3CC[C@]12C` was tested, and the Activity [1] was “Active”, the Activity [5] was 40.7% and the Activity [6] was “Dose-dependent effect”. The Activity [7] was 8.7%, the Activity [2] was -23% and the Activity [3] was “Non-toxic”. For the same molecule, the Activity [8] was “Non-toxic” and the Activity [4] was 41%.

In the case of `CC[C@H](C(C)C)[C@H](O)[C@@H](O)[C@@H](C)[C@H]1CC[C@H]2[C@@H]3COC(=O)[C@H]4C[C@H](F)CC[C@]4(C)[C@H]3CC[C@]12C`, the Activity [1] is reported as “Active”, the Activity [2] is reported as -21% and the Activity [3] is reported as “Non-toxic”. For the same molecule, the Activity [8] was “Toxic” and the Activity [4] was 25%.

`CC[C@@H](C(C)C)[C@H](O)[C@@H](O)[C@@H](C)[C@H]1CC[C@H]2[C@@H]3CNC(=O)[C@H]4C[C@H](O)[C@H](O)C[C@]4(C)[C@H]3CC[C@]12C` was tested, and the Activity [1] was “Active”, the Activity [2] was -1% and the IC50 [9] was 12.5 µM. For the same molecule, the Activity [3] was “Non-toxic” and the Activity [4] was 21%.

With `CC[C@@H](C(C)C)[C@H](O)[C@@H](O)[C@@H](C)[C@H]1CC[C@H]2[C@@H]3COC(=O)[C@H]4C[C@H](O)[C@H](O)C[C@]4(C)[C@H]3CC[C@]12C` the “fold change (FC)” value [10] was 4.5, the Activity [1] was “Active” and the Activity [11] was 14.2%. For the same molecule, the Activity [5] was 36.9%, the “fold change (FC)” value [12] was 1.7 and the Activity [6] was “Dose-dependent effect”. The Activity [7] was 8.2%, the “fold change (FC)” value [13] was 6.5 and the “fold change (FC)” value [14] was 2.5. The Activity [2] was -24%, the Activity [15] was “inactive” and the Activity [3] was “Non-toxic”. For the same molecule, the “fold change (FC)” value [16] was 2.1, the Activity [8] was “Non-toxic” and the “fold change (FC)” value [17] was 1.3. The “fold change (FC)” value [18] was 1.3, the Activity [4] was 37% and the “fold change (FC)” value [19] was 2.5. The Activity [20] was “Active” and the “fold change (FC)” value [21] was 1.4.

With `CC(C)[C@@H](C)[C@@H](O)[C@H](O)[C@@H](C)[C@H]1CC[C@H]2[C@@H]3COC(=O)[C@H]4C[C@H](O)[C@H](O)C[C@]4(C)[C@H]3CC[C@]12C` the Activity [1] was “Active”, the Activity [2] was -7% and the Activity [3] was “Non-toxic”. It also gave an Activity [4] of 12%.

`CC[C@@H](C(C)C)[C@H](O)[C@@H](O)[C@@H](C)[C@H]1CC[C@H]2[C@@H]3CC(=O)[C@H]4C[C@H](F)CC[C@]4(C)[C@H]3CC[C@]12C` was tested, and the Activity [1] was “Active”, the Activity [2] was -16% and the Activity [3] was “Non-toxic”. For the same molecule, the Activity [8] was “Toxic” and the Activity [4] was 23%.

For `CC[C@@H](C(C)C)[C@H](O)[C@@H](O)[C@@H](C)[C@H]1CC[C@H]2[C@@H]3CC(=O)N[C@H]4C[C@H](O)[C@H](O)C[C@]4(C)[C@H]3CC[C@]12C`, the Activity [1] was “Active”, the Activity [2] was -14% and the Activity [3] was “Non-toxic”. For the same molecule, the Activity [4] was 3%.

— ChEMBL document CHEMBL1799978, “Akt-dependent anabolic activity of natural and synthetic brassinosteroids in rat skeletal muscle cells” (J Med Chem, 2011)
